This is an account of results in ChEMBL document CHEMBL4513216, “Probing the Open Global Health Chemical Diversity Library for Multistage-Active Starting Points for Next-Generation Antimalarials” (ACS Infect Dis, 2020).

This data set is described as follows: Toxicity liver stage against HepG2, at 10uM. The format is cell-based. The arrangement: test concentration 10 uM, cell line HepG2-A16-CD81EGFP. The conditions noted are these: human, HepG2-A16-CD81EGFP cells; read-out: INHIBITION
The method, boiled down:
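Uninfected HepG2-A16-CD81EGFP cells, 3 × 10^3 per well, 1536-well, plated on prespotted compound at 10 μM final, parasite-free screening media added to match infected plates; puromycin 10 μM positive, DMSO 0.5% negative; run in parallel with 48 h PbLuc assay at 37 °C, 5% CO2; viability by CellTiter-Glo luminescence, normalized to controls.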
With `Cc1cc2ncn(C(=O)N3CCCCC3)c2cc1C`, the cytotoxicity at 10 µM amounted to 10.3%.

As to `O=C1CO[C@H](c2ccc(NS(=O)(=O)c3ccccc3)cc2)[C@@H](CO)N1`, the cytotoxicity at 10 µM is 2.17%.

For the molecule `c1cnc2c(c1)nc1n2[C@@H](CNC2CCOCC2)COC1`, the cytotoxicity at 10 µM is -4.8%.

`NC(=O)CC1c2cccnc2C(=O)N1Cc1ccccc1` (stereo not drawn): the cytotoxicity at 10 µM is -5.8%.

Regarding `Cc1nn(C)cc1C1CC(=O)Nc2c1cnn2C(C)(C)C` (stereo not drawn), the cytotoxicity at 10 µM was -5.45%.

Regarding `O=C(NCCc1ccccn1)c1n[nH]c2c1CCC2`, the cytotoxicity at 10 µM is -3.81%.

As to `O=C(c1ccno1)N1CC(c2nc(-c3ccco3)no2)C1`, the cytotoxicity at 10 µM was -11.3%.

`CC(C)CNC(=O)N1C[C@@H]2CCCN[C@@H]2C1`: the cytotoxicity at 10 µM worked out at 5%.

As to `CC(=O)N1CCC2(C1)CN(S(=O)(=O)c1ccccc1)C2`, the cytotoxicity at 10 µM was 3.82%.

For the molecule `c1cnc(N2CC3(CCN(C4CCOC4)CC3)c3ccccc32)nc1` (stereo not drawn), the cytotoxicity at 10 µM was -4.2%.

In the case of `O=c1ccc(-c2cccs2)nn1CN1CCOC(c2ccccc2)C1` (stereo not drawn), the cytotoxicity at 10 µM turned out to be 7.57%.

As for `CC(=O)c1c(C)nn(S(=O)(=O)c2ccc(Cl)cc2)c1C`, the cytotoxicity at 10 µM was -6.74%.

For `COC(=O)COc1nc(CC(C)C)c2c(c1C#N)CCCC2`, the cytotoxicity at 10 µM stood at 21.5%.

As to `COCCN1CCC2(CCCN(C(=O)c3cnoc3C)C2)C1=O` (stereo not drawn), the cytotoxicity at 10 µM was -23.8%.

Turning to `CS(=O)(=O)N1CCN(C(=O)c2cc(-c3ccco3)cs2)CC1`, the cytotoxicity at 10 µM turned out to be 4.73%.

As to `CC(C)(NC(=O)Cc1ccccc1F)C(=O)O`, the cytotoxicity at 10 µM came out at 3.13%.

For the molecule `CC(C)c1nc(O)c2nnn(C[C@@H]3CCCN(Cc4ccsc4)C3)c2n1`, the cytotoxicity at 10 µM is -4.6%.

On to `COCCn1cnnc1C1CCCN(C(C)C)C1` (stereo not drawn), for which the cytotoxicity at 10 µM was -27.6%.

For `Cc1noc(C)c1-c1nc(N(C)C)ncc1-c1cnccn1`, the cytotoxicity at 10 µM is -22.8%.

For `Cc1nn(C)c(C)c1NC(=O)CNC(c1ccccc1)C1CCC1` (stereo not drawn), the cytotoxicity at 10 µM was 1.44%.

`Cc1cccc(NC(=O)N2CCC(CO)(Nc3ccccc3)CC2)c1`: the cytotoxicity at 10 µM stood at 0.045%.

Consider `OCCOc1cc(F)ccc1NCc1ccc(F)c(F)c1`, for which the cytotoxicity at 10 µM was -6.38%.

Regarding `Cc1nnc(NCc2ccc(F)cc2)o1`, the cytotoxicity at 10 µM was found to be 0.217%.

As for `CSCC(=O)N1CCOC(c2nc(C(C)C)n[nH]2)C1` (stereo not drawn), the cytotoxicity at 10 µM was -4.99%.

Consider `CN(CC(=O)NCCC#N)C(c1ccccc1)c1ccccc1`, for which the cytotoxicity at 10 µM is 6.51%.

`COc1cc2nc(C)sc2cc1NC(=O)C(C)NC(N)=O` (stereo not drawn): the cytotoxicity at 10 µM is -9.93%.

For the molecule `CCC(CC)C(=O)NS(=O)(=O)CCc1ccccc1`, the cytotoxicity at 10 µM was 1.76%.

Regarding `C[C@@H]1CN(Cc2ccccc2F)CC(C(N)=O)O1` (stereo partly drawn), the cytotoxicity at 10 µM was found to be 1.95%.

`Cc1ccccc1C(NC(=O)NCC1(O)CCC1)C1CC1` (stereo not drawn): the cytotoxicity at 10 µM was -3.03%.

In the case of `COc1cccc(-c2cnc(CNC(C)(C)c3nc(C)cs3)o2)c1`, the cytotoxicity at 10 µM came out at 11.4%.

As to `CCOCC(=O)NC(C)Cc1ccccc1Br` (stereo not drawn), the cytotoxicity at 10 µM is -11%.

For `CC(C)(C)OC(=O)NCCNC(=O)c1ccc2cc[nH]c2c1`, the cytotoxicity at 10 µM is -0.224%.

Regarding `O=C(NCc1nncn1C1CC1)Nc1ccc(OC2CCC2)c(F)c1`, the cytotoxicity at 10 µM is -3.2%.

Take `CCNC(=O)NCc1cccc(N2CC=CC2)c1`: the cytotoxicity at 10 µM amounted to 5.03%.

For `Cc1cnn(CC2CCCN2c2ccc(C#N)cn2)c1` (stereo not drawn), the cytotoxicity at 10 µM was 14%.

Regarding `Cn1nnc2cc(C(=O)NS(=O)(=O)Cc3ccc(F)cc3)ccc21`, the cytotoxicity at 10 µM was -3.7%.

Turning to `CC(C)N(CC(N)=O)Cc1csc(-c2ncccn2)n1`, the cytotoxicity at 10 µM was found to be 5.85%.

With `CC(C(=O)NC1CC1)S(=O)(=O)c1cc2c(cc1Cl)OCCO2` (stereo not drawn), the cytotoxicity at 10 µM is -13.9%.

`c1cc(N2CCSCC2)ccc1CNc1cncc2nnnn12`: the cytotoxicity at 10 µM turned out to be 5.51%.

In the case of `CCN(Cc1ccccc1)S(=O)(=O)C1CCS(=O)(=O)CC1`, the cytotoxicity at 10 µM came out at 5.44%.

Turning to `CCn1nc(C)cc1C(=O)N1CCOc2cc(C)ccc21`, the cytotoxicity at 10 µM was determined as 10.5%.

Consider `CCn1cnnc1CCNC(=O)C(C)(C)c1cccc(Cl)c1`, for which the cytotoxicity at 10 µM came to 7.76%.

Turning to `Cc1csc(CNC(=O)NCC(O)c2cccc(Cl)c2)n1` (stereo not drawn), the cytotoxicity at 10 µM is -14.6%.

Take `COCc1noc(C2(c3ccc(OC)cc3)CCOCC2)n1`: the cytotoxicity at 10 µM is -22.3%.

Take `CC(=O)NCCc1ccc(S(=O)(=O)N(CC(C)C)C(C)C)s1`: the cytotoxicity at 10 µM turned out to be 18.8%.

Consider `Cc1ccccc1CS(=O)(=O)CC(=O)NCc1ccccc1F`, for which the cytotoxicity at 10 µM was -6%.

With `O=C(CC1CN(Cc2ccccc2)CCO1)NC1CCCC1` (stereo not drawn), the cytotoxicity at 10 µM was -0.394%.

Regarding `COc1cccc(-c2cc(C(=O)NCCCC(F)(F)F)[nH]n2)c1`, the cytotoxicity at 10 µM was -13.9%.

Take `CCN(Cc1cn(CC2CCNCC2)nn1)CC1CCCO1` (stereo not drawn): the cytotoxicity at 10 µM is -1.77%.

On to `Cc1nc(C2CCCNC2)cc(N(C)CCc2ccccc2)n1` (stereo not drawn), for which the cytotoxicity at 10 µM is -1.36%.

Consider `CCn1nc(C)c(CCn2ccnc2-c2cc3n(n2)CCNC3)c1C`, for which the cytotoxicity at 10 µM turned out to be 5.15%.

With `Cc1nn(C)c2nc(NCCCN3CCCC(C(N)=O)C3)sc12` (stereo not drawn), the cytotoxicity at 10 µM was -9.8%.

In the case of `CC[C@@]1(O)CCN(C(=O)c2cccc3cc(C)oc23)C[C@H]1O`, the cytotoxicity at 10 µM was determined as 4.62%.

For `COc1ccccc1OCCCc1cc(C)nc(N)n1`, the cytotoxicity at 10 µM was 0.915%.

On to `CC(C)CN(Cc1ccc(C(F)(F)F)nc1)Cc1cnn(C)c1`, for which the cytotoxicity at 10 µM is 1.42%.

Consider `Cc1cc(C)c2[nH]c(C(=O)NCCN3CCNC3=O)c(C)c2c1`, for which the cytotoxicity at 10 µM stood at 2.49%.

Regarding `CCN1CCC(CC(=O)NCCc2nc(O)cc(O)n2)CC1`, the cytotoxicity at 10 µM is -4.76%.

Take `CCCc1cnc(C)nc1N1CCC(Cn2cc(CN(C)C)nn2)CC1`: the cytotoxicity at 10 µM is -4.4%.

For `O=C(c1ccccc1-c1nnn[nH]1)N1CCOC(C(F)(F)F)C1` (stereo not drawn), the cytotoxicity at 10 µM is -1.67%.

`CC(=O)c1cc(CN2CCCC2c2nc3ccc(C)cc3[nH]2)cs1` (stereo not drawn): the cytotoxicity at 10 µM was determined as 3.01%.

Consider `COc1nc2c(cc1C(=O)NCCc1nc3ccccc3s1)CCC2`, for which the cytotoxicity at 10 µM stood at 5.79%.

For `COCCc1noc(Cn2c(=O)[nH]c3ccccc32)n1`, the cytotoxicity at 10 µM is -2.03%.

For the molecule `Cc1cc(C)n2nc(C(=O)N[C@H]3C[C@H]4CN(C)CCN4C3)cc2n1`, the cytotoxicity at 10 µM was -0.671%.

For the molecule `Cc1cccc(C(=O)N2CCN(S(C)(=O)=O)[C@@H]3CS(=O)(=O)C[C@@H]32)n1`, the cytotoxicity at 10 µM stood at 4.01%.

`O=C(c1ccc2sccc2c1)N1CCC(C(=O)O)(n2cccn2)CC1`: the cytotoxicity at 10 µM is -2.77%.

Consider `COc1cccn(Cc2nnc(-c3cccnc3)o2)c1=O`, for which the cytotoxicity at 10 µM worked out at 7.99%.

In the case of `O=C(NCCc1ccncc1)c1cccc(S(=O)(=O)N[C@@H]2CCNC2)c1`, the cytotoxicity at 10 µM was 4.93%.

Consider `COc1ccccc1NC(=O)c1cc2c([nH]c1=O)CCCC2=O`, for which the cytotoxicity at 10 µM was -4.14%.

Take `COCc1nc(CNc2cc(C)nc(N3CCCCC3)n2)no1`: the cytotoxicity at 10 µM worked out at 9.84%.

For `Cc1cc(CNC(=O)NCc2cccs2)no1`, the cytotoxicity at 10 µM is -1.87%.

`CN(Cc1ccco1)C(=O)C1CSCN1C(=O)C1CCC1` (stereo not drawn): the cytotoxicity at 10 µM is -13.2%.

As for `COCCCNC(=O)CN(C)C(=O)c1cc(Cl)ccc1O`, the cytotoxicity at 10 µM was -1.84%.

`CC(=O)N(Cc1noc(C2CC2)n1)C1CCN(Cc2cc(C)on2)C1` (stereo not drawn): the cytotoxicity at 10 µM was -6.08%.

In the case of `Cc1nnc2n1CCN(Cc1nc(-c3ccoc3)no1)C2`, the cytotoxicity at 10 µM was -5.86%.

Regarding `Cc1occc1C(=O)Nc1cnn(CCN2CCOCC2)c1`, the cytotoxicity at 10 µM was -10%.

Consider `Cc1cnn(C2CCCN(C(=O)c3ccnc(-n4cncn4)c3)C2)c1` (stereo not drawn), for which the cytotoxicity at 10 µM was -0.565%.

As to `CCN(CCNC(=O)c1cccc(C)c1C)C1CC1`, the cytotoxicity at 10 µM came out at 3.43%.

Take `Cc1noc(C(C)C)c1C(=O)NCCCN1CCCCCC1=O`: the cytotoxicity at 10 µM was 1.91%.

In the case of `CCCc1noc(CN2CCC(N(C)Cc3nnc(C4CC4)o3)C2)n1` (stereo not drawn), the cytotoxicity at 10 µM is -0.775%.

Regarding `O=C(NCCc1ccn(-c2ccccc2)n1)N1CCCC(O)C1` (stereo not drawn), the cytotoxicity at 10 µM was -41.8%.

Turning to `CN1CCN(C(=O)c2cccc(OCc3cscn3)c2)CC1`, the cytotoxicity at 10 µM was -6.18%.

With `Cc1cc(C(=O)N2CCc3nnc(N)cc3C2)c(C)n1C1CC1`, the cytotoxicity at 10 µM is -3.71%.

`COc1c(CNCc2ccc(CN(C)C)cc2)c(C)nn1C`: the cytotoxicity at 10 µM is 3.87%.

On to `CC(CN1CCOCC1)n1cncc1-c1ccc2c(c1)CCCN2C` (stereo not drawn), for which the cytotoxicity at 10 µM was 12.3%.

On to `CC(C)CN1CCC2(CCCNC2)C1=O` (stereo not drawn), for which the cytotoxicity at 10 µM is -0.184%.

For `O=C(Cn1c(-c2ccco2)cc2cccnc21)N1CCCC1`, the cytotoxicity at 10 µM was -4.04%.

On to `CCOc1ccc(CN[C@@H]2COC[C@H]2c2ccc(F)cc2)cc1`, for which the cytotoxicity at 10 µM turned out to be 17.1%.

As for `Cc1ccoc1C(=O)N1CCc2ccc(=O)n(CCN(C)C)c2CC1`, the cytotoxicity at 10 µM amounted to 1.41%.

As for `Cc1ccc(C(=O)N2CCC3(CC2)NC(=O)CC3c2ccccc2)cn1` (stereo not drawn), the cytotoxicity at 10 µM is -2.47%.

As for `Cn1cc(C2CC(=O)NC23CCN(Cc2ccncc2)CC3)cn1` (stereo not drawn), the cytotoxicity at 10 µM was determined as 13.2%.

On to `CNCC(=O)N1CCCC1c1n[nH]cc1-c1ccccc1F` (stereo not drawn), for which the cytotoxicity at 10 µM is -0.136%.

As to `COc1c(CNC2CCc3c(F)cccc32)c(C)nn1C` (stereo not drawn), the cytotoxicity at 10 µM is 0.665%.

As to `CS(=O)(=O)NC[C@H]1OC[C@@H]2CCN(Cc3ccc(F)cc3)C[C@@H]21`, the cytotoxicity at 10 µM is -2.26%.

For the molecule `O=C(C1CC1)N1CC2(CCN(CC3CC3)CC2)c2cc(F)ccc21`, the cytotoxicity at 10 µM stood at 0.64%.

Turning to `Cc1cccc(CN2CC3(CCN(Cc4ccco4)CC3)OCC2=O)n1`, the cytotoxicity at 10 µM turned out to be 8.1%.

Take `COC1C[C@@H]2CN(C(=O)c3ccc(C)s3)C[C@@H]2C1` (stereo partly drawn): the cytotoxicity at 10 µM was -2%.

As for `CCC=C(C)C(=O)N1CSCC1C(=O)N(C)CCc1ccncc1` (stereo not drawn), the cytotoxicity at 10 µM was -9.72%.

Take `O=C(c1ccc[nH]1)N1C[C@@H]2CC[C@H]1CN(c1ncccn1)C2`: the cytotoxicity at 10 µM is -7.12%.
